For series [1], the target named is T1, Hemoglobin HbA (Homo sapiens) (UniProt P69905+P68871). The experiment in a line: Drug reactivity against betacys93 in hemoglobin (unknown origin) assessed as free SH in betacys93 at 2 mM incubated for 16 hrs by UPLC-MS analysis relative to control. The format is protein-complex assay. The conditions noted are these: in the assay text read “by DTNB disulfide exchange assay” for “by UPLC-MS analysis”. In outline: (§1)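 Hb (50 µM in PBS) was reacted with 2 mM compound (final) at room temperature for 2 h or 16 h. Hb was recovered by centrifugation and 10 kDa ultrafiltration, then washed. Samples were incubated in 0.1 M potassium phosphate pH 8.0 with DTNB for 1 h at 25 °C. Hb content was taken from A576 and free thiol from 2-nitrobenzoate at A412 (ε 14 150 M-1 cm-1). Values are the mean of quadruplicates ± SD. % adduct = 100 − available SH from two βCys93.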

The nature of series [2]: Drug reactivity against cysteine in PBS buffer at 2 mM incubated for 3 hrs by UPLC-MS analysis relative to control.
Series [3] addresses T1, Hemoglobin HbA (Homo sapiens). The experiment in a line: Binding affinity to hemoglobin in whole blood (unknown origin) incubated for 2 hrs. The format is tissue-based. In outline: (§2)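 Normal human whole blood at 20% hematocrit was incubated with compound (1 mM and 2 mM final) for 2 h at 37 °C. Hb–O2 affinity was then measured from oxygen equilibrium curves. Runs were done at least in triplicate.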

Series [4] shares this target. The experiment in a line: Drug reactivity against betacys93 in hemoglobin (unknown origin) assessed as betacys93-compound adduct formation at 2 mM incubated for 2 hrs by UPLC-MS analysis relative to control. The conditions noted are these: in the assay text read “by DTNB disulfide exchange assay” for “by UPLC-MS analysis”. The series is classed as protein-complex assay. In outline: as §1

The target is the same in series [5]. Kind of series: Drug reactivity against betacys93 in hemoglobin (unknown origin) assessed as betacys93-compound adduct formation at 2 mM incubated for 16 hrs by UPLC-MS analysis relative to control. The following applies: in the assay text read “by DTNB disulfide exchange assay” for “by UPLC-MS analysis”. The format is protein-complex assay. In outline: as §1

For series [6] the target is unchanged. Kind of series: Binding affinity to hemoglobin in whole blood (unknown origin) at 2 mM incubated for 2 hrs relative to control. The series is classed as tissue-based. In outline:
as §2

For series [7] the target is unchanged. The experiment in a line: Binding affinity to hemoglobin in whole blood (unknown origin) at 2 mM incubated for 8 hrs. The format is tissue-based. In outline: (§3)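 Normal whole blood was incubated with 2 mM compound at 37 °C for up to 24 h. Aliquots taken at 1, 2, 4, 8 and 24 h were assessed by oxygen equilibrium curves, with DMSO as vehicle control.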
In a further series the test system is Erythrocyte. Kind of series: Anti-sickling activity in RBC derived from patient homozygous SS at 2 mM […] by microscopic analysis relative to control. The format is functional, Homo sapiens.
Series [8] deals with T1, Hemoglobin HbA (Homo sapiens). The experiment in a line: Binding affinity to hemoglobin in whole blood (unknown origin) at 1 mM incubated for 2 hrs relative to control. The series is classed as tissue-based. In outline: as §2
Series [9] in a line: Drug reactivity against cysteine in PBS buffer assessed as assessed as cysteine-compound adduct formation at 2 mM incubated for 3 hrs by UPLC-MS analysis relative to control.
Series [10] has as its target T1, Hemoglobin HbA (Homo sapiens). Kind of series: Binding affinity to hemoglobin in whole blood (unknown origin) at 2 mM incubated for 24 hrs. The series is classed as tissue-based. In outline:
as §3

Series [11] in a line: Acute toxicity in Swiss albino mouse assessed as mortality at 2000 mg/kg, po via gavage measured after 24 hrs by OECD 423 guideline based method. The series is classed as organism-based. The following applies: in vivo. In outline: (§4)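 Male and female Swiss albino mice (22–27 g, 8–10 weeks) were held at about 23 °C on a 12 h light/dark cycle with free food and water. Dosing was a single oral gavage of a 10% suspension in water with 0.5% Tween 80. Groups of n = 3 received 2000 mg/kg (days 1 and 2) or 5000 mg/kg (day 3). Toxic signs and mortality were watched for 24 h.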

Series [12] is described as follows: Acute toxicity in Swiss albino mouse assessed as mortality at 5000 mg/kg, po via gavage measured after 24 hrs by OECD 423 guideline based method. The conditions noted are these: in vivo. The series is classed as organism-based. In outline: as §4

Results on five molecules are retold here after ChEMBL document CHEMBL4373674, “Structural modification of azolylacryloyl derivatives yields a novel class of covalent modifiers of hemoglobin as potential antisickling agents” (Medchemcomm, 2019).

Calls of active or inactive are those of the source. The calls are words filed in the database; no cut-off is given here.

T1 sequence (P68871 2-147 partner limits assumed): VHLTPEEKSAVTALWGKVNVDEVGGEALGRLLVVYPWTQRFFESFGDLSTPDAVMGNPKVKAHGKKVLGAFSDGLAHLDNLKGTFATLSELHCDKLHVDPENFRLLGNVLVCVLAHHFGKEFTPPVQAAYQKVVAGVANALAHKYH
T1 sequence (P69905 2-142 limits assumed): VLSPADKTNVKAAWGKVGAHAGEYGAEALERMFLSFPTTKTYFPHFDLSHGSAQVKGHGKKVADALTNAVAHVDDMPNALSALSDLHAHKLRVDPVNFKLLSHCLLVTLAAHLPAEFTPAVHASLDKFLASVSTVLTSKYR

In the case of `COc1ccc(C(=O)/C=C/c2ncc[nH]2)cc1OC`, the Activity in [1] stood at 80%; in series [2], 46.3%; in [4], 9%; in series [5], 20%; in [6], 6.5%; with Erythrocyte, 5%. Also, the Activity is 6.5% in series [8] and 53.7% in [9]. Further, the outcome in series [3] and in series [7] was Active.
With `O=C(O)CCCOc1ccc(C(=O)/C=C/c2ncc[nH]2)cc1Cl`, the Activity in [1] came to 70%; in series [4], 11%; in series [5] it was 30%; in series [6], 4.5%; with Erythrocyte, 2%; in [8] it was 1.9%. The result in series [3] and in series [7] was Active.
Take `O=C(/C=C/c1ncc[nH]1)c1ccccc1`: the Activity in series [1] turned out to be 79%; in [2] it was 80.4%; in series [4] it was 10%; in series [5], 21%; in series [6] it was 11.3%; in the series with Erythrocyte it was 7%. In addition, the Activity in [8] is 7%; in series [9], 19.6%. The result in [3] and in [10] was Active.
As for `O=C(/C=C/c1ncc[nH]1)c1ccc(OC2CCCCO2)cc1` (configuration not stated), the Activity in series [2] came to 45.1%; in series [6], 15.2%; in the series with Erythrocyte it was 7%; in series [8] it was 9.9%; in [9], 54.9%. For the same molecule, the result in series [3] and in series [10] was Active.
As for `COc1ccc(C(=O)/C=C/c2ncc[nH]2)cc1`, the Activity is 63% in series [1]; 23% in [2]; 11% in series [4]; “Non-Toxic” in series [11]; 37% in series [5]; 11.8% in [6]. Besides, the Activity in the series with Erythrocyte is 9%; in series [8], 8.2%; in [12], “Toxic”; in series [9], 77%. The outcome in series [3] and in [10] was Active.
